Results published in ChEMBL document CHEMBL1125686, “(Benzoylphenyl)piperidines: a new class of immunomodulators” (1991).

What was measured:
Assay type in all cases: functional
Mus musculus [1] = experiment: Proliferation induced by the mitogen alone-Concanavalin A (control blastogenesis), in mice cells dosed at 5 ug/mL; set-up: unit not given here
In short: (§1)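 Splenocytes from female DBA/2 mice, 6–9 weeks old; red cells lysed with cold 0.17 M NH₄Cl. Cells plated at 5 × 10⁶ cells/mL in RPMI 1640 with 5% FCS, with compound (5–80 μg/mL range) and Con A, PWM or PHA at a batch-optimized concentration. Cultured 72 h at 37 °C, 5% CO₂, with [³H]thymidine for the final 24 h, read by scintillation. Triplicate wells; mean ± SD of three cultures.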

Mus musculus [2] = organism: Mus musculus; experiment: Proliferation induced by the mitogen alone-PHA (control blastogenesis), in Mice cells at a dose of 5 ug/mL; set-up: unit not given here; in short: as §1
Mus musculus [3] = organism: Mus musculus; experiment: Maximal proliferation induced in the presence of the mitogen-PHA ( stimulated blastogenesis) in Mice cells at a dose of 5 ug/mL; set-up: unit not given here; in short: as §1
Mus musculus [4] = organism: Mus musculus; experiment: Maximal proliferation induced in the presence of the mitogen-PWM ( stimulated blastogenesis) in Mice cells at a dose of 10 ug/mL; set-up: unit not given here; in short: as §1
Mus musculus [5] = experiment: Maximal proliferation induced in the presence of the mitogen-Concanavalin A (stimulated blastogenesis) in mice cells dosed at 5 ug/mL; set-up: unit not given here; in short: as §1
Mus musculus [6] = organism: Mus musculus; experiment: Proliferation induced by the mitogen alone-PWM (control blastogenesis), in Mice cells at a dose of 10 ug/mL; set-up: unit not given here; in short: as §1
Mus musculus [7] = organism: Mus musculus; experiment: Maximal proliferation induced in the presence of the mitogen-PWM ( stimulated blastogenesis) in Mice cells at a dose of 80 ug/mL; set-up: unit not given here; in short: as §1
Mus musculus [8] = organism: Mus musculus; experiment: Proliferation induced by the mitogen alone-PWM (control blastogenesis), in Mice cells at a dose of 80 ug/mL; set-up: unit not given here
In short: (§2)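 Splenocytes from female DBA/2 mice aged 6–9 weeks, red cells lysed with cold 0.17 M NH4Cl, cultured at 5 × 10⁶ cells/mL in RPMI 1640 with 5% FCS. Pokeweed mitogen added at a batch-adjusted optimal level, 72 h at 37 °C, 5% CO2. [³H]thymidine pulse for the final 24 h, then scintillation counting. Triplicates; mean ± SD of three cultures.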

Mus musculus [9] = organism: Mus musculus; experiment: Maximal proliferation induced by the test compound in the presence of the mitogen-PWM ( stimulated blastogenesis) in Mice cells at a dose of 20 ug/mL; in short: as §1
Mus musculus [10] = organism: Mus musculus; experiment: Proliferation induced by the mitogen alone-PWM (control blastogenesis), in Mice cells at a dose of 20 ug/mL; in short: as §1
Mus musculus [11] = organism: Mus musculus; experiment: Maximal proliferation induced by the test compound in the presence of the mitogen-PHA ( stimulated blastogenesis) in Mice cells at a dose of 7.5 ug/mL; in short: as §1
Mus musculus [12] = organism: Mus musculus; experiment: Proliferation induced by the mitogen alone-PHA (control blastogenesis), in Mice cells at a dose of 7.5 ug/mL; in short: as §1
Mus musculus [13] = organism: Mus musculus; experiment: Proliferation induced by the mitogen alone-PWM (control blastogenesis), in Mice cells at a dose of 40 ug/mL; set-up: unit not given here; in short: as §2
Mus musculus [14] = organism: Mus musculus; experiment: Maximal proliferation induced in the presence of the mitogen-PWM ( stimulated blastogenesis) in Mice cells at a dose of 40 ug/mL; set-up: unit not given here; in short: as §1
Mus musculus [15] = experiment: […] induction of Thyl+ antigen expression on murine bone marrow cells (Fraction A).(Treated)
In short: (§3)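 Bone marrow from female C57 BL/6 mice, 5–8 weeks old, separated on a discontinuous BSA gradient. Fraction A (lowest density) and fraction B (next lowest) resuspended at 10⁶ cells/mL in HBSS with 5% BSA. Cells incubated 24 h with one compound concentration, then stained directly with FITC anti-Thy1 and counted by epifluorescence microscopy. % Thy1⁺ cells recorded for treated and control cultures.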

Mus musculus [16] = experiment: […] induction of Thyl+ antigen expression on murine bone marrow cells (Fraction A).(Control group); in short: as §3
Mus musculus [17] = experiment: […] induction of Thyl+ antigen expression on murine bone marrow cells (Fraction B).(Control group); in short: as §3
Mus musculus [18] = experiment: […] induction of Thyl+ antigen expression on murine bone marrow cells (Fraction B).(Treated); in short: as §3

Row | Molecule | Proliferative response (Mus musculus [1]) | Proliferative response (Mus musculus [2]) | Proliferative response (Mus musculus [3]) | Proliferative response (Mus musculus [4]) | Proliferative response (Mus musculus [5]) | Proliferative response (Mus musculus [6]) | other results
1 | COc1ccc(C(=O)c2cc(N)ccc2N2CCC(C)CC2)cc1 | 322.1 | 36.3 | 54.3 | 121.8 | 363.6 | 103.3 | –
2 | COc1ccc(C(=O)c2cc(N)ccc2N2CCC(C)CC2)cc1OC | 137.4 | – | – | – | 158.4 | – | Proliferative response (Mus musculus [7]): 48.8; Proliferative response (Mus musculus [8]): 44.9
3 | Nc1ccc(N2CCC(O)CC2)c(C(=O)c2ccc(Cl)cc2)c1 | 374.8 | 45 | 52.6 | 88.7 | 281.1 | 107.9 | –
4 | CCC1CCN(c2ccc(N)cc2C(=O)c2ccc(Cl)cc2)CC1 | 319.5 | 30.4 | 37.4 | 114.6 | 348 | 88.7 | –
5 | Cc1cc(C(=O)c2cc(N)ccc2N2CCC(C)CC2)cc(C)c1C | 152.6 | – | – | – | 206 | – | Proliferative response (Mus musculus [9]): 77.1; Proliferative response (Mus musculus [10]): 84.5
6 | CC1CCN(c2ccc(Cl)cc2C(=O)c2ccc(Cl)cc2)CC1 | 55.6 | – | – | – | 68.7 | – | Proliferative response (Mus musculus [11]): 8.2; Proliferative response (Mus musculus [12]): 14.6
7 | CNc1ccc(N2CCC(C)CC2)c(C(=O)c2ccc(Cl)cc2)c1 | 18.2 | – | – | 19.5 | 21.3 | 20.3 | –
8 | CC1CCN(c2ccccc2C(=O)c2ccc(Cl)cc2)CC1 | 92.7 | – | – | – | 62.7 | – | Proliferative response (Mus musculus [11]): 15.5; Proliferative response (Mus musculus [12]): 17.4
9 | Cc1cccc(C(=O)c2cc(N)ccc2N2CCC(C)CC2)c1 | 389.9 | 47.9 | 62.4 | 135.9 | 414.1 | 98.8 | –
10 | CC1CCN(c2ccc(N)cc2C(=O)c2ccc(Cl)c(Cl)c2)CC1 | 136.6 | – | – | – | 151.5 | – | Proliferative response (Mus musculus [7]): 64.4; Proliferative response (Mus musculus [8]): 48.4
11 | Cc1ccc(C(=O)c2cc(N)ccc2N2CCC(C)CC2)cc1 | 179.7 | – | – | – | 283.2 | – | Proliferative response (Mus musculus [13]): 53.8; Proliferative response (Mus musculus [14]): 48.9
12 | Nc1ccc(N2CCCCC2)c(C(=O)c2ccc(Cl)cc2)c1 | 24.6 | – | – | 44.8 | 21.3 | 47.7 | –
13 | CC1CCN(c2ccc(N)cc2C(=O)c2ccccc2)CC1 | 188.1 | – | – | – | 167 | – | Proliferative response (Mus musculus [13]): 48.9; Proliferative response (Mus musculus [14]): 55.7
14 | CC1CCN(c2ccc(N)cc2C(=O)c2ccc(F)cc2)CC1 | 268.2 | – | – | – | 165.6 | – | Proliferative response (Mus musculus [7]): 69.9; Proliferative response (Mus musculus [8]): 72.2
15 | Nc1ccc(N2CCC(Cc3ccccc3)CC2)c(C(=O)c2ccc(Cl)cc2)c1 | 328 | 27.4 | 35.1 | 79.5 | 308 | 108.2 | –
16 | CC(C)(C)C1CCN(c2ccc(N)cc2C(=O)c2ccc(Cl)cc2)CC1 | 30.5 | 59.1 | 55 | 137.5 | 31.9 | 114.8 | –
17 | Cc1ccc(C(=O)c2cc(N)ccc2N2CCC(C)CC2)c(C)c1 | 279.6 | – | – | – | 250 | – | Proliferative response (Mus musculus [7]): 61.5; Proliferative response (Mus musculus [8]): 68.8
18 | CC1CCN(c2ccc(N)cc2C(=O)c2ccc(Br)cc2)CC1 | 118.7 | 7 | 11.1 | – | 123.4 | – | Proliferative response (Mus musculus [13]): 40.5; Proliferative response (Mus musculus [14]): 56.4
19 | CC1CCN(c2ccc(N)cc2C(=O)c2ccccc2Cl)CC1 | 150 | – | – | – | 165.5 | – | Proliferative response (Mus musculus [9]): 85.8; Proliferative response (Mus musculus [10]): 80
20 | CC1CCN(c2ccc([N+](=O)[O-])cc2C(=O)c2ccc(Cl)cc2)CC1 | 160.9 | – | – | – | 93.7 | – | Proliferative response (Mus musculus [13]): 59.9; Proliferative response (Mus musculus [14]): 42.7
21 | CC1CCN(c2ccccc2C(=O)c2ccccc2)CC1 | 13.6 | – | – | 24.7 | 9 | 15.1 | –
22 | CC1CCN(c2ccc(N)cc2C(=O)c2cccc(C(F)(F)F)c2)CC1 | 332 | 34.3 | 36 | 79.9 | 297.7 | 79 | –
23 | CC1CCN(c2ccc(N)cc2C(=O)c2ccc(Cl)cc2Cl)CC1 | 280 | 46.7 | 46.4 | 115.9 | 246.2 | 105.5 | –
24 | CC1CCN(c2ccc(N)cc2C(=O)c2cccc(Cl)c2)CC1 | 316 | 40.2 | 40.9 | 105 | 343.8 | 102.8 | –
25 | CC1CCCN(c2ccc(N(C)C)cc2C(=O)c2ccc(Cl)cc2)C1 (stereo not drawn) | 17.6 | – | – | 18.6 | 14.9 | 21.4 | –
26 | COc1ccc(C(=O)c2ccccc2N2CCC(C)CC2)cc1 | 127.5 | – | – | 15.5 | 165 | 20.8 | –
27 | H-CSDAAVDVSSEITVKDLKEKKEVVEEAE-OH [THYMOSIN] | – | – | – | – | – | – | Differentiation (Mus musculus [15]): 21.9%; Differentiation (Mus musculus [16]): 10.8%; Differentiation (Mus musculus [17]): 6.3%; Differentiation (Mus musculus [18]): 9.4%
